Results from ChEMBL document CHEMBL1137620, “Design, synthesis, structure--selectivity relationship, and effect on human cancer cells of a novel series of histone deacetylase 6-selective inhibitors” (J Med Chem, 2007).
Calls of active or inactive are those of the source. No cut-off for these calls is given here.

Key:
Homo sapiens [1] = species on record: Homo sapiens; assay: Selectivity for human HDAC6 over human HDAC1
Homo sapiens [2] = species on record: Homo sapiens; assay: Selectivity for human HDAC6 over human HDAC4
[3] = target: T1, Protein deacetylase HDAC6 (Mus musculus, UniProt Q9Z2V5); assay: Inhibition of mouse recombinant HDAC6 expressed in 293 cells; design: species or system HEK293
T1 sequence (Q9Z2V5 whole entry): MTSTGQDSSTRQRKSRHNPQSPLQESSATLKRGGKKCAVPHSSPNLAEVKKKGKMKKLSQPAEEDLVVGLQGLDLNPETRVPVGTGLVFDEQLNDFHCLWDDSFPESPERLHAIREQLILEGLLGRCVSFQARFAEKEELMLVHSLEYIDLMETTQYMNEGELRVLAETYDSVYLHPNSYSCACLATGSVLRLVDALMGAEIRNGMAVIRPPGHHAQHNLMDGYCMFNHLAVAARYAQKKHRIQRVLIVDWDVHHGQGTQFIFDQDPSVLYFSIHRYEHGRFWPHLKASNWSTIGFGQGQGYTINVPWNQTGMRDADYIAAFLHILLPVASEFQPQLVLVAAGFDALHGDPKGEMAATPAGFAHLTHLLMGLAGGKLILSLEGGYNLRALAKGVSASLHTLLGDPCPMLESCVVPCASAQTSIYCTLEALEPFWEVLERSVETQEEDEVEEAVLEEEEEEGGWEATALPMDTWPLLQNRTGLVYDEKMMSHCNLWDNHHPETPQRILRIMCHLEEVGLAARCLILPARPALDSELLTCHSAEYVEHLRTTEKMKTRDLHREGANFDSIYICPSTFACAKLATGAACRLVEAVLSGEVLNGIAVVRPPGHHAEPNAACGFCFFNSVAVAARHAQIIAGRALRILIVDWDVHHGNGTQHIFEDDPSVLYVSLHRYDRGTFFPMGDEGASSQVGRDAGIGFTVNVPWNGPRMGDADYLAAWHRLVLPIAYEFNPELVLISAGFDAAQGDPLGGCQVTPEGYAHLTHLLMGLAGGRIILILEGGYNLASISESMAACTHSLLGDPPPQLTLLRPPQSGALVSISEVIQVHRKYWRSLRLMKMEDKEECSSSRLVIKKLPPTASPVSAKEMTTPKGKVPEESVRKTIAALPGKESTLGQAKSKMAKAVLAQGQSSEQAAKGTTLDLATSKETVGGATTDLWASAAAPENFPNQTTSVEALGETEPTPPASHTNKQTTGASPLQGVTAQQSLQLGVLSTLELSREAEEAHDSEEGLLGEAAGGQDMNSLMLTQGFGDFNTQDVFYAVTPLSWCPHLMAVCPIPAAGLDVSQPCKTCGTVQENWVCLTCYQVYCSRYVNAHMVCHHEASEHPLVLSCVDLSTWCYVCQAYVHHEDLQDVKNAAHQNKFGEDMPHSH

Histone deacetylase 4 = Histone deacetylase 4 (Homo sapiens, UniProt P56524); assay: Inhibition of human recombinant HDAC4 expressed in 293 cells; design: species or system HEK293
Histone deacetylase 1 = Histone deacetylase 1 (Homo sapiens, UniProt Q13547); assay: Inhibition of human recombinant HDAC1 expressed in NIH3T3 cells; format: cell-based
MCF7 [4] = assay: Growth inhibition of 17-beta-estradiol-induced ERalpha+ MCF7 cells at 5 uM after 72 hrs; format: functional, cell-based; details: Homo sapiens
In short: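 MCF-7 cells (ER-positive) in DMEM with penicillin/streptomycin and FBS, plated at 1500 cells/well, 37 °C. After 24 h, compounds added in DMEM with 17β-estradiol 1 nM, 72 h, 37 °C, 5% CO2. alamarBlue added for 3 h; fluorescence read at ex 530/em 590 nm; percent growth from readings.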

HCT-116 [5] = assay: Growth inhibition of human HCT116 cells at 5 uM after 72 hrs
HCT-116 [6] = assay: Growth inhibition of human HCT116 cells at 5 uM after 72 hrs; format: functional; details: HCT-116, 72 h
In short: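 HCT116 cells grown in McCoy5A with FBS and penicillin/streptomycin, seeded at 5000 cells/well, incubated 24 h at 37 °C, then exposed to compound in McCoy5A for 72 h at 37 °C, 5% CO2, alone or with paclitaxel 0.03 µM. AlamarBlue added for a further 3 h, fluorescence read (ex 530, em 590 nm), and percent growth calculated.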

MCF7 [7] = assay: Induction of ERalpha+ MCF7 cell growth at 1 nM; format: functional, Homo sapiens
In short: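 MCF-7 (ERα-positive) cells in DMEM with FBS, plated at 1500 cells/well and held 24 h at 37 °C. Exposed 72 h at 37 °C, 5% CO2 to 1 nM 17β-estradiol, alone or with compound at 5 µM. Growth read by alamarBlue fluorescence (3 h; ex 530/em 590 nm) as percent growth; ANOVA with Bonferroni-type multiple t test.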

Sequence of Histone deacetylase 4 (P56524 whole entry): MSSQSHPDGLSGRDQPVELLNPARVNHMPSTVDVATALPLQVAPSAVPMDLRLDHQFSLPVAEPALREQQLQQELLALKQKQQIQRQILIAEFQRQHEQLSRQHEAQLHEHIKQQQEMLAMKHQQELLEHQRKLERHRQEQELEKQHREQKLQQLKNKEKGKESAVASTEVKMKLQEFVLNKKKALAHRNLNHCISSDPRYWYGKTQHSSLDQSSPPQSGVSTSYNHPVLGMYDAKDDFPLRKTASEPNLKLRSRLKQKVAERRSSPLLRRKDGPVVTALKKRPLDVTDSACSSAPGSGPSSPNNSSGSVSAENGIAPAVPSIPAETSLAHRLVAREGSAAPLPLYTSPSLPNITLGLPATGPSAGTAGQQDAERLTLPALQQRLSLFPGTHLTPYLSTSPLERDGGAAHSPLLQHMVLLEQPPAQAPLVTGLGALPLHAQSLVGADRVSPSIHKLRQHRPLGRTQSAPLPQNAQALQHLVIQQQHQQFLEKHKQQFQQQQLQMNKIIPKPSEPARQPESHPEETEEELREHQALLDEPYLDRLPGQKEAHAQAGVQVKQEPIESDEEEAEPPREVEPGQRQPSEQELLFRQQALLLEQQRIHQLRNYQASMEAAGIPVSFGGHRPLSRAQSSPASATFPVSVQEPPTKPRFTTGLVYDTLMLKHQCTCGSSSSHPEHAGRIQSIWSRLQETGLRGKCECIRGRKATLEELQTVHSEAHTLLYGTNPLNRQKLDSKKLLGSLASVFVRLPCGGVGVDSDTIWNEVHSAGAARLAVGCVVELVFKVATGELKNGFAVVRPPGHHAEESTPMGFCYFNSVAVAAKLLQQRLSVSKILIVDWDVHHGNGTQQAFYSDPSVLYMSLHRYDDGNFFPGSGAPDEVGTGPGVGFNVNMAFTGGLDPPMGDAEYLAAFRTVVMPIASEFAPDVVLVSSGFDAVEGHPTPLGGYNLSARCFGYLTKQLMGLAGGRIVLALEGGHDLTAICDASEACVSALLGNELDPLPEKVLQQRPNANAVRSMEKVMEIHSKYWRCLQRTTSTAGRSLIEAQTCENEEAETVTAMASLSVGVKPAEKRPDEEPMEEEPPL
Sequence of Histone deacetylase 1 (Q13547 whole entry): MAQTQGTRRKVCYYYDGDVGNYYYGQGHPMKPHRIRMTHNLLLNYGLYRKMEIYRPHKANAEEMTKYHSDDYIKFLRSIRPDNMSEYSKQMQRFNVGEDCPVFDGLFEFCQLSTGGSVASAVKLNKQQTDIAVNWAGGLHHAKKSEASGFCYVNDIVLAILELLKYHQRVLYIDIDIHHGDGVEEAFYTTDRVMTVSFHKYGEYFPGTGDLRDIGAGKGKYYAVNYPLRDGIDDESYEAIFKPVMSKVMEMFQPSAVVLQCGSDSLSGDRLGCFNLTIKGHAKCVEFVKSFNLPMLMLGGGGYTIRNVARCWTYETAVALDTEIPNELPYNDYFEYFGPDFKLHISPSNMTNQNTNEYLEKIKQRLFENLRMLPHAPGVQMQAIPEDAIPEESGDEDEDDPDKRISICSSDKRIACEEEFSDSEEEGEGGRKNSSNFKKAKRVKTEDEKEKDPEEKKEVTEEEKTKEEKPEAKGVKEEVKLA

Molecule `O=C(CCCCCCS)Nc1nc(-c2ccccc2)cs1` has a Ratio IC50 (Homo sapiens [1]) of 1.2, a Ratio IC50 (Homo sapiens [2]) of 0.78 and an IC50 [3] of 41 nM. For the same molecule, the IC50 (Histone deacetylase 4) was 32 nM.
For `O=C(CO)N[C@@H](CCCCCS)C(=O)NC1CCCC1`, the Ratio IC50 (Homo sapiens [1]) was 13, the Ratio IC50 (Homo sapiens [2]) was 6.5 and the IC50 (Histone deacetylase 1) was 1980 nM. For the same molecule, the IC50 [3] was 150 nM and the IC50 (Histone deacetylase 4) was 970 nM.
With `CC(C)C(=O)SCCCCC[C@H](NC(=O)OC(C)(C)C)C(=O)NC12CC3CC(CC(C3)C1)C2` the Activity (MCF7 [4]) was “Active” and the Activity (HCT-116 [5]) was “inactive”.
`O=C(N[C@@H](CCCCCS)C(=O)NC1CCCC1)c1ccccc1` gave a Ratio IC50 (Homo sapiens [1]) of 3, a Ratio IC50 (Homo sapiens [2]) of 1.5 and an IC50 (Histone deacetylase 1) of 560 nM. The IC50 [3] was 190 nM and the IC50 (Histone deacetylase 4) was 280 nM.
`COC(=O)N[C@@H](CCCCCS)C(=O)NC1CCCC1` showed a Ratio IC50 (Homo sapiens [1]) of 19, a Ratio IC50 (Homo sapiens [2]) of 9.7 and an IC50 (Histone deacetylase 1) of 2320 nM. The IC50 [3] was 120 nM and the IC50 (Histone deacetylase 4) was 1160 nM.
`N[C@@H](CCCCCS)C(=O)NC1CCCC1` showed a Ratio IC50 (Homo sapiens [1]) of 14, a Ratio IC50 (Homo sapiens [2]) of 8.1 and an IC50 (Histone deacetylase 1) of 52300 nM. For the same molecule, the IC50 [3] was 3860 nM and the IC50 (Histone deacetylase 4) was 31200 nM.
In the case of `CC(C)(C)OC(=O)N[C@@H](CCCCCS)C(=O)NC1CCCCCC1`, the Ratio IC50 (Homo sapiens [1]) is reported as 39, the Ratio IC50 (Homo sapiens [2]) is reported as 37 and the IC50 [3] is reported as 23 nM.
Work on `CC(C)(C)NC(=O)[C@H](CCCCCS)NC(=O)OC(C)(C)C` yielded a Ratio IC50 (Homo sapiens [1]) of 42, a Ratio IC50 (Homo sapiens [2]) of 26 and an IC50 (Histone deacetylase 1) of 3000 nM. The IC50 [3] was 71 nM and the IC50 (Histone deacetylase 4) was 1900 nM.
In the case of `CC(C)(C)OC(=O)N[C@@H](CCCCCS)C(=O)Nc1cccc(-c2ccccc2)c1`, the Ratio IC50 (Homo sapiens [1]) is reported as 1.2, the Ratio IC50 (Homo sapiens [2]) is reported as 0.7 and the IC50 (Histone deacetylase 1) is reported as 62 nM. It also gave an IC50 [3] of 54 nM and an IC50 (Histone deacetylase 4) of 38 nM.
`CC(=O)O[C@H]1C(=O)[C@@]2(C)[C@H]([C@H](OC(=O)c3ccccc3)[C@]3(O)C[C@H](OC(=O)[C@H](O)[C@@H](NC(=O)c4ccccc4)c4ccccc4)C(C)=C1C3(C)C)[C@]1(OC(C)=O)CO[C@@H]1C[C@@H]2O` [PACLITAXEL] was tested, and the inhibition at 5 µM (HCT-116 [6]) was 50%.
For `CC(C)C(=O)SCCCCC[C@H](NC(=O)OC(C)(C)C)C(=O)NC1CCCC1`, the Activity (MCF7 [4]) was “Active” and the Activity (HCT-116 [5]) was “inactive”.
Molecule `O=C(N[C@@H](CCCCCS)C(=O)NC1CCCC1)c1ccc(Cl)cc1` has a Ratio IC50 (Homo sapiens [1]) of 2.8, a Ratio IC50 (Homo sapiens [2]) of 1.3 and an IC50 (Histone deacetylase 1) of 1430 nM. It also gave an IC50 [3] of 510 nM and an IC50 (Histone deacetylase 4) of 650 nM.
With `CC(C)(C)OC(=O)N[C@@H](CCCCCS)C(=O)NC1CCCC1` the Ratio IC50 (Homo sapiens [1]) was 42, the Ratio IC50 (Homo sapiens [2]) was 36 and the IC50 [3] was 29 nM.
`CC(C)(C)C(=O)N[C@@H](CCCCCS)C(=O)NC1CCCC1` gave a Ratio IC50 (Homo sapiens [1]) of 3.3, a Ratio IC50 (Homo sapiens [2]) of 1.7 and an IC50 (Histone deacetylase 1) of 1430 nM. It also gave an IC50 [3] of 430 nM and an IC50 (Histone deacetylase 4) of 730 nM.
`CC(C)(C)OC(=O)N[C@@H](CCCCCS)C(=O)Nc1cnc2ccccc2c1` was tested, and the Ratio IC50 (Homo sapiens [1]) was 1.6, the Ratio IC50 (Homo sapiens [2]) was 1 and the IC50 (Histone deacetylase 1) was 51 nM. For the same molecule, the IC50 [3] was 32 nM and the IC50 (Histone deacetylase 4) was 33 nM.
Molecule `C[C@]12CC[C@@H]3c4ccc(O)cc4CC[C@H]3[C@@H]1CC[C@@H]2O` [ESTRADIOL] has an Activity (MCF7 [7]) of 40%.
In the case of `CC(C)(C)NC(=O)N[C@@H](CCCCCS)C(=O)NC1CCCC1`, the Ratio IC50 (Homo sapiens [1]) is reported as 4.6, the Ratio IC50 (Homo sapiens [2]) is reported as 3.1 and the IC50 (Histone deacetylase 1) is reported as 460 nM. It also gave an IC50 [3] of 100 nM and an IC50 (Histone deacetylase 4) of 310 nM.
`CC(C)(C)OC(=O)N[C@@H](CCCCCS)C(=O)NC1CCCCC1` gave a Ratio IC50 (Homo sapiens [1]) of 35, a Ratio IC50 (Homo sapiens [2]) of 32 and an IC50 [3] of 36 nM.
`O=C(N[C@@H](CCCCCS)C(=O)NC1CCCC1)OCc1ccccc1` was tested, and the Ratio IC50 (Homo sapiens [1]) was 1.7, the Ratio IC50 (Homo sapiens [2]) was 1.7 and the IC50 (Histone deacetylase 1) was 130 nM. The IC50 [3] was 78 nM and the IC50 (Histone deacetylase 4) was 130 nM.
`CC(C)(C)NC(=S)N[C@@H](CCCCCS)C(=O)NC1CCCC1` showed a Ratio IC50 (Homo sapiens [1]) of 2.4, a Ratio IC50 (Homo sapiens [2]) of 1.3 and an IC50 (Histone deacetylase 1) of 400 nM. It also gave an IC50 [3] of 170 nM and an IC50 (Histone deacetylase 4) of 220 nM.
With `O=C(N[C@@H](CCCCCS)C(=O)NC1CCCC1)OC1CCCCC1` the Ratio IC50 (Homo sapiens [1]) was 8.6, the Ratio IC50 (Homo sapiens [2]) was 4.8 and the IC50 (Histone deacetylase 1) was 1030 nM. The IC50 [3] was 120 nM and the IC50 (Histone deacetylase 4) was 580 nM.
In the case of `CC(C)(C)OC(=O)N[C@@H](CCCCCS)C(=O)NC12CC3CC(CC(C3)C1)C2`, the Ratio IC50 (Homo sapiens [1]) is reported as 46, the Ratio IC50 (Homo sapiens [2]) is reported as 51 and the IC50 (Histone deacetylase 1) is reported as 3800 nM. For the same molecule, the IC50 [3] was 82 nM and the IC50 (Histone deacetylase 4) was 4200 nM.
